Screening results deposited in PubChem BioAssay by several laboratories.
In the library only some 3.9% were active in any assay of this set; here they are far more common.
STAT3 act: STAT3 signaling activation. 190,000 compounds, 0.91% hits. activation (% of control), % at 5.6 µM. AID 871. U3A cells, IL-6 STAT3-luciferase reporter, luminescence; 100% = signal with IL-6 EC80 alone;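 active = activation above the screen-wide mean of compound activation plus 3 SD, cut at about 130% in these data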;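 also: 0% = background luminescence of wells with medium and substrate only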
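Material: STAT3-luciferase reporter U3A cells. Controls: IL-6-treated wells, 100% activation. Read-out: % activation versus median of IL-6-stimulated wells. Probe or stimulus: IL-6 stimulus at 33 ng/mL final. Timing: compound 1 h, then IL-6 6 h at 37 °C. Signal: reporter luminescence signal.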
STAT1 blocker: reduces IFN-gamma driven STAT1 reporter signal. NIH 3T3 STAT1-luciferase reporter, luminescence. inhibition, % at 5.5 µM. 200,000 compounds, 0.35% hits;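 active = inhibition above a set limit, the mean inhibition across all tested compounds plus 3 SD, cut at about 34% in these data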;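 also: 0% = IFN-gamma with DMSO and 100% = IFN-gamma with 300 µM nifuroxazide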
APP 5'UTR act: activates APP 5'UTR luciferase reporter. AID 1276. SH-SY5Y APP 5'UTR luciferase reporter, luminescence; zero percent = DMSO vehicle wells. activation, % at 2 µM. 190,000 compounds, 1% hits;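 active = activation above a set limit, based on mean plus 3 SD of controls, cut at about 140% in these data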
Pf gametocyte: P. falciparum stage V gametocyte viability inhibition; 150,000 compounds, 0.065% hits; inhibition, % at 10.9 µM; AID 743093; P. falciparum stage V gametocytes, ATP luminescence, 24 h;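 active = inhibition above the mean plus 3 SD of compounds within the control limits, set per campaign, cut at about 38% in these data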;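 also: 0% = DMSO wells and 100% = medium only without gametocytes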
NF-kB neuron act: raises NF-kB expression in human neuronal cells. NF-kB reporter expression; active compounds read high. fold change at 12.5 µM. 190,000 compounds, 1.6% hits; in the data active = fold change above about 3.3
STAT1 activator: increases IFN-gamma driven STAT1 reporter signal; NIH 3T3 STAT1-luciferase reporter, luminescence; 100% = IFN-gamma alone, no compound; activation (% of control), % at 5.5 µM; 200,000 compounds, 2.6% hits;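 active = activation above the screen-wide mean activation plus 3 SD, cut at about 130% in these data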;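 also: raw ratio to IFN-gamma control signal so 100% means no change and 0% no light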
Starred values were filed as active, the others as inactive; . = not tested or not shown.

SMILES | STAT3 act | STAT1 blocker | APP 5'UTR act | Pf gametocyte | NF-kB neuron act | STAT1 activator
O=C(CN(C(=O)CSc1nc2ccccc2o1)c1ccccc1F)NC1CCCCC1 | 113 | -8 | -13 | 11 | 1.1 | 107
C=CCOc1cccc(CNc2cccc(C(=O)O)c2)c1 | . | . | . | -6 | . | .
COc1ccc(-n2c(C)cc(-c3cn4cccc(C)c4n3)c2C)cc1 | 103 | -2 | 17 | . | 0.98 | 100
COc1cc(C(=O)NCc2nnc(SCC(=O)N3CCCc4ccccc43)o2)cc(OC)c1OC | 93 | 1 | 1 | . | 1.1 | 99
COc1ccc(-n2nc([N+](=O)[O-])c(=NCc3ccco3)n2O)cc1 | 100 | -48 | 73 | -24 | 2.2 | 143*
CCCCc1ccc(-c2ccc(Br)cc2O)nc1 | 82 | -43 | 29 | -13 | 5.5* | 140*
COC(=O)C1=C(C)N(CCCC(=O)O)C(=O)NC1c1ccc(C#N)cc1 (stereo not given) | . | . | . | 1 | . | .
CCn1c(=O)c2cc(C(=O)N3CCOCC3)sc2c2ccccc21 | 103 | 4 | 22 | . | 0.76 | 96
O=S(=O)(Nc1ccc(C(F)(F)F)cn1)c1ccccc1 | . | . | . | 15 | . | .
O=C(COc1ccccc1)Nc1ccc(Cl)cn1 | 86 | -22 | 55 | 23 | 1.7 | 118
CC(/C=N/NC(=O)Cc1cccs1)=C\c1ccccc1 | 115 | -26 | 77 | -4 | 1.9 | 124
Cc1cc(N(CCO)CCO)ccc1N=Nc1cc(F)ccc1F | 123 | -37 | 19 | . | 1.1 | 133*
C(=N\Nc1nncc2ccccc12)/c1ccccc1 | . | . | . | 18 | . | .
COc1ccc2c(c1)CC/C2=N\NC(=O)c1ccccc1 | 106 | -31 | 42 | 17 | 1.5 | 130*
CCCc1cc(C(=O)NNC(=S)Nc2cccc(C)c2)cs1 | 108 | -46 | 110 | . | 2.1 | 142*
CCCCN(C(=O)Cn1nnc2ccccc21)C(C(=O)NCCOC)c1cccs1 (stereo not given) | 98 | 4 | 4 | . | 1.2 | 96
COc1ccc(Cc2nnc(NC(=O)c3ccccc3)s2)cc1OC | . | . | . | 2 | . | .
Cc1cccc(OCCn2c(=O)n(C)c3ccccc32)c1 | 120 | -47 | 85 | . | 3.6* | 143*
Cc1ccc2nc(NCc3ccccc3)[nH]c2c1 | 105 | -18 | -10 | 3 | 4.8* | 116
C/C(=N\NC(=O)c1nn(C)c(C)c1Br)c1cccc(NC(=O)c2ccc(F)cc2)c1 | 94 | -44 | 60 | 7 | 1.4 | 139*
O=C(Nc1ccc(C(=O)N2CCCC2)cc1)c1ccccc1F | 101 | -12 | 22 | . | 1.6 | 111
Cn1c(-c2ccc(F)cc2)cnc1SCC(=O)N1CCCc2ccccc21 | 97 | 6 | -2 | 13 | 0.93 | 94
CCC(Oc1ccccc1)C(=O)NCc1ccc(S(N)(=O)=O)cc1 (stereo not given) | 100 | 3 | 4 | 61* | 1.2 | 98
Cc1ccc(/C=N/Nc2ccc(Cl)c(C(=O)O)c2)s1 | 129 | -49 | 166* | 2 | 8* | 143*
Cc1cc(=O)[nH]c(S/C=C/c2ccccc2)n1 | 92 | 6 | 10 | . | 4.1* | 94
SMILES | STAT3 act | STAT1 blocker | APP 5'UTR act | Pf gametocyte | NF-kB neuron act | STAT1 activator
Cc1ccc(/C=N/n2cc(-c3ccccc3)[nH]c2=S)s1 | 115 | -34 | 23 | -3 | 1.6 | 129*
Cc1ccc(CNc2nc3ccccc3s2)s1 | 40 | 51* | 182* | 6 | 4.2* | 53
COc1ccc(NC(=O)Nc2cc(C)ccc2F)cc1 | 99 | -33 | 123 | . | 2.6 | 130*
COc1ccccc1NC(=S)N/N=C/c1cccc(C)c1 | 96 | -23 | 20 | -2 | 1.7 | 120
O=S(=O)(Cc1cc(-c2ccccc2Cl)no1)c1ccccc1 | 103 | -39 | 68 | -3 | 0.98 | 132*
CCSc1ccc(-c2ccc(C)cc2)nn1 | 65 | 1 | 187* | -22 | 6.6* | 98
COC(=O)c1ccc(N=NN2CCCCCC2)cc1 | 79 | -41 | 106 | 7 | 4.1* | 137*
CCOc1cc(S(=O)(=O)n2ccnc2)ccc1Cl | 102 | 1 | -10 | -20 | 3.6* | 99
COc1cc(C2C(C#N)=C(N)Oc3cc(O)ccc32)cc(OC)c1OC (stereo not given) | 112 | 10 | -95 | . | 1 | 91
Cn1c(Cl)c(C(=O)Nc2ccc(Cl)cc2)c2ccccc21 | 155* | -8 | 20 | . | 1.3 | 107
Cn1cccc1-c1cc(C(=O)N2CCc3c([nH]c4ccccc34)C2c2ccccn2)[nH]n1 (stereo not given) | 93 | 27 | -10 | -5 | 0.66 | 73
Cc1ccc(SCc2cc(=O)n3ccsc3n2)c(C)c1 | 96 | -38 | 52 | . | 2.2 | 134*
CCS(=O)(=O)N1CCC(NC(=O)C(Cc2ccc(OC)c(OC)c2)NC(C)=O)CC1 (stereo not given) | . | . | . | -14 | . | .
O=C(Nc1nc(-c2cccs2)cs1)c1ccc(Cl)cc1 | 92 | -22 | 19 | -8 | 1.6 | 119
O=C(Cc1c(F)cccc1Cl)Nc1nc2ccccc2s1 | 105 | -43 | 51 | . | 1 | 135*
Cc1nc(N)sc1-c1csc(Nc2ncccn2)n1 | 91 | -28 | 177* | . | 2.5 | 125
COc1cc(/C=N/Nc2ccccn2)ccc1OCC(C)C | 109 | -55 | 91 | . | 1.5 | 148*
Cc1ccc(N=c2sc(C)c(C)n2C)cc1 | 101 | -38 | 46 | . | 1.9 | 133*
CC(C)(C)C(=O)c1sc(Nc2ccccc2)nc1N | 110 | -54 | 64 | . | 3.8* | 150*
Cc1ccc(NCc2ccc(O)c3ncccc23)cc1C | 135* | -5 | 15 | -14 | 0.99 | 103
N=c1n(N)c2ccccc2n1CC(=O)c1ccc(Br)cc1 | . | . | . | -9 | . | .
Cc1ccc(-n2nc3ccc(N)cc3n2)cc1 | 102 | -52 | 7 | -30 | 2.7 | 150*
COC(=O)c1cccc(NC(=O)CCc2ccccc2)c1 | 111 | -12 | -13 | -5 | 1.3 | 110
CCCC(=O)c1c[nH]c(C(=O)N2CCOCC2)c1 | 100 | -5 | -6 | -2 | 0.97 | 102
CC(NC(=O)C1CCN(S(=O)(=O)c2cnc[nH]2)CC1)c1ccccc1 (stereo not given) | 101 | -5 | -7 | -11 | 1.2 | 105
SMILES | STAT3 act | STAT1 blocker | APP 5'UTR act | Pf gametocyte | NF-kB neuron act | STAT1 activator
N#Cc1cc(C#N)c(N2CCN(c3ccccn3)CC2)nc1N | 119 | -39 | 68 | . | 0.97 | 136*
COc1cccc(OC)c1C(=O)Nc1ccc2c(c1)Cc1ccccc1-2 | 93 | -3 | 54 | . | 1.9 | 102
COc1ccc2nc(Cl)c(C#N)cc2c1 | 107 | -13 | -25 | -2 | 1.2 | 112
Cc1nc(C)c(-c2csc(Nc3ccc(F)cc3)n2)s1 | 106 | -47 | 75 | -7 | 1.2 | 142*
CN(C)c1ccc(C(=O)/C=C/c2ccccc2)cc1 | 93 | -41 | 140* | . | 4.9* | 138*
CCCOc1ccc(-c2csc(N)n2)cc1[N+](=O)[O-] | 115 | -42 | 67 | -24 | 2.3 | 138*
N#C/C(=C\c1c(N2CCCCC2)nc2ccccn2c1=O)S(=O)(=O)c1ccccc1 | . | . | . | -4 | . | .
